pIC50: −log10 of the molar value.
Legend:
[1] = tested on: geranylgeranyl diphosphate synthase (GGDPS); conditions: cited from earlier work
GGTase II = target: T1, GGTase II (Homo sapiens, UniProt P53611+Q92696); conditions: cited from earlier work
T1 sequence (Q92696 1-567): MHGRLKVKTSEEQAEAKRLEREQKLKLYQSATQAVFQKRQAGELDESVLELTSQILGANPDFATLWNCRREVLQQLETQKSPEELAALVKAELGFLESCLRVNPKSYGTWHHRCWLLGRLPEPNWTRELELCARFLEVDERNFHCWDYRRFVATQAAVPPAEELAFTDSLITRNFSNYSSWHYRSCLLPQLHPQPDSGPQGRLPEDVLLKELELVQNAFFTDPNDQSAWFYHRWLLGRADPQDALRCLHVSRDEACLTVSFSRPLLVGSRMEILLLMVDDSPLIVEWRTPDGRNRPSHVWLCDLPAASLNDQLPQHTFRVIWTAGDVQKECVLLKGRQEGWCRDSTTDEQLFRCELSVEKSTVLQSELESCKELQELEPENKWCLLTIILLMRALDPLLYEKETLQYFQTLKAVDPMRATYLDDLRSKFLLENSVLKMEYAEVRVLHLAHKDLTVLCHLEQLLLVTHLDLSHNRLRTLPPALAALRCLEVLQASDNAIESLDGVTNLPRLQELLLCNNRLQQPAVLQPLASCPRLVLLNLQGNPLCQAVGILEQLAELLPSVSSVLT
T1 sequence (P53611 1-331): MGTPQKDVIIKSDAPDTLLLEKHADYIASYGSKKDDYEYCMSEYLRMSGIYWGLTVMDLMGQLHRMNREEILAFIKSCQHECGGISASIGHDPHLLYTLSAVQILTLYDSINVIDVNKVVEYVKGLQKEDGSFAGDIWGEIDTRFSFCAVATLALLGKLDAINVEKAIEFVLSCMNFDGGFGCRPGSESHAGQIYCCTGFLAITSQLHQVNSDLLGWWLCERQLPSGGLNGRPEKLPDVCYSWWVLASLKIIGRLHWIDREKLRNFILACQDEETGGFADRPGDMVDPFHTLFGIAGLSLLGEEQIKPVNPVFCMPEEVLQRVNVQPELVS

[2] = tested on: Rab6 geranylgeranylation in RPMI-8226 cells; assay: immunoblot for membrane-bound Rab6; assay type: cell-based, human; conditions: 48 hours, 5 mM, detergent (membrane) fraction
How it was run: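 RPMI-8226 human myeloma cells were exposed to test compound at 5 mM or left untreated for 48 hours, with lovastatin at 20 μM as a global prenylation-disruption control. Cells were lysed by Triton X-114 partitioning to give the detergent (membrane) fraction, which was immunoblotted for Rab6 with calnexin as the loading control. Blots are representative of two independent studies.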

[3] = tested on: farnesyl diphosphate synthase (FDPS); conditions: cited from earlier work
RPMI-8226 cells = assay: intracellular lambda light chain ELISA; assay type: cell-based, human; conditions: 48 hours, 5 mM, vs untreated control
How it was run: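 RPMI-8226 cells were incubated for 48 hours with test compound at 5 mM, alongside untreated and lovastatin (20 μM) controls. Intracellular lambda light chain was quantified by ELISA and expressed as percent of untreated control, mean + SD, n=3. Significance versus untreated cells was assessed by unpaired two-tailed t-test at p<0.05.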

Row | SMILES | membrane-bound Rab6 level [2] | activity against FDPS [3] | intracellular lambda light chain accumulation (RPMI-8226 cells) | further results
1 | O=C(O)C(O)(Cc1cnc2ccccn12)P(=O)(O)O (single isomer, unassigned; enantiomer 4) [(+)-enantiomer 4] | – | – | – | inhibition of other enzyme involved in isoprenoid biosynthesis, probably GGDPS [1]: weak inhibition; activity of (+)-enantiomer relative to (−)-enantiomer (GGTase II): ~ 60 fold
2 | O=C(O)C(O)(Cc1cccnc1)P(=O)(O)O (stereo not drawn) [compound 1, 2-(3-pyridinyl)-1-hydroxyethylidene-1,1-phosphonocarboxylic acid] | induces a decrease in the amount of membrane-bound Rab6 | show little activity against FDPS | induce an accumulation of intracellular light chain | difference in activity between the enantiomers (GGTase II): ~ 4 fold
3 | O=C(O)C(Cc1cccnc1)P(=O)(O)O (stereo not drawn) [compound 2, 2-(3-pyridinyl)-1-ethylidene-1,1-phosphonocarboxylic acid] | diminished the level of membrane-bound Rab6 to a lesser extent | show little activity against FDPS | do not significantly alter light chain trafficking | GGTase II potency relative to PEHPC (GGTase II): potency similar to PEHPC
5 | O=C(O)C(O)(Cc1ccc[n+]([O-])c1)P(=O)(O)O (stereo not drawn) [compound 6] | diminished the level of membrane-bound Rab6 to a lesser extent | – | induce an accumulation of intracellular light chain | –
6 | O=C(O)C(Cc1ccc[n+]([O-])c1)P(=O)(O)O (stereo not drawn) [compound 7] | did not decrease membrane-bound Rab6 levels | – | do not significantly alter light chain trafficking | –
